Measurements: ChEMBL document CHEMBL1126030, “Synthesis and antiviral activity of a series of HIV-1 protease inhibitors with functionality tethered to the P1 or P1' phenyl substituents: X-ray crystal structure assisted design” (J Med Chem, 1992)

How the values were obtained:
[1] = target: Human immunodeficiency virus type 1 protease (Human immunodeficiency virus 1) (UniProt Q72874); assay: Ratio of inhibitory activity on HIV-1 protease (IC50) to antiviral activity against HIV-1 in human H9 T-lymphoid cell-ELISA assay(CIC); type: functional, cell-based
Method in brief: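 Ratio of enzyme IC50 against HIV-1 protease to CIC. CIC is the minimum cell culture inhibitory concentration that prevents spread of HIV-1 infection in human H9 T-lymphoid cells, read out by p24 ELISA.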

H9 [2] = assay: In vitro anti viral activity against HIV-1 in human H9 T-lymphoid cell culture by p-24-ELISA assay; type: functional
Method in brief: (§1)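 Read-out is the minimum cell culture inhibitory concentration (CIC), the lowest concentration that fully prevents spread of viral infection in the human cell culture. Spread is scored by fixed-cell immunofluorescence or by p24 ELISA.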

[3] = target: T1, Human immunodeficiency virus type 1 protease (Human immunodeficiency virus 1, UniProt Q72874); assay: (§2) In vitro enzyme inhibitory activity against HIV-1 protease.
H9 [4] = assay: In vitro anti viral activity against HIV-1 in human H9 T-lymphoid cell culture by fixed cell immunofluorescence assay; type: functional; method in brief: as §1
MT4 [5] = assay: In vitro anti viral activity against HIV-1(IIIb) MT-4 T-lymphoid cell culture by fixed cell immunofluorescence assay; type: functional, Homo sapiens; method in brief: as §1
MT4 [6] = assay: In vitro anti viral activity against HIV-1(MN) in MT-4 T-lymphoid cell culture by fixed cell immunofluorescence assay; type: functional, Homo sapiens; method in brief: as §1
Homo sapiens [7] = species on record: Homo sapiens; assay: In vitro anti viral activity against HIV-1(IIIb) in peripheral blood lymphocytes by fixed cell immunofluorescence assay; type: functional; method in brief: as §1
H9 [8] = assay: In vitro anti viral activity against HIV-1(IIIb) in H9 T-lymphoid cell culture by p-24 ELISA assay; type: functional, Homo sapiens; method in brief: as §1
MT4 [9] = assay: In vitro anti viral activity against HIV-1(IIIb) MT-4 T-lymphoid cell culture by p-24-ELISA assay; type: functional, Homo sapiens; method in brief: as §1
Homo sapiens [10] = species on record: Homo sapiens; assay: In vitro anti viral activity against HIV-1(IIIb) in peripheral blood lymphocytes by p-24-ELISA assay; type: functional; method in brief: as §1
H9 [11] = assay: In vitro anti viral activity against HIV-1(IIIb) in H9 T-lymphoid cell culture by fixed cell immunofluorescence assay; type: functional, Homo sapiens; method in brief: as §1
MT4 [12] = assay: In vitro anti viral activity against HIV-1(RF) in MT-4 T-lymphoid cell culture by fixed cell immunofluorescence assay; type: functional, Homo sapiens; method in brief: as §1
H9 [13] = assay: In vitro anti viral activity against SIV(mne) in H9 T-lymphoid cell culture by fixed cell immunofluorescence assay; type: functional, Homo sapiens; method in brief: as §1
Homo sapiens [14] = species on record: Homo sapiens; assay: In vitro anti viral activity against HIV-1(SF162) in monocytes/macrophages by fixed cell immunofluorescence assay; type: functional; method in brief: as §1
H9 [15] = assay: In vitro anti viral activity against SIV-mac251 in H9 T-lymphoid cell culture by fixed cell immunofluorescence assay; type: functional, Homo sapiens; method in brief: as §1
[16] = target: T1, Human immunodeficiency virus type 1 protease; assay: as §2; type: functional
MT4 [17] = assay: In vitro anti viral activity against HIV-1(RUTZ) in MT-4 T-lymphoid cell culture by fixed cell immunofluorescence assay; type: functional, Homo sapiens; method in brief: as §1
MT4 [18] = assay: In vitro anti viral activity against HIV-1(WMJ-2) in MT-4 T-lymphoid cell culture by fixed cell immunofluorescence assay; type: functional, Homo sapiens; method in brief: as §1
MT4 [19] = assay: In vitro anti viral activity against HIV-1(IIIB) in MT-4 T-lymphoid cell culture by p-24-ELISA assay; type: functional, Homo sapiens; method in brief: as §1

Row | SMILES | I/C [1] | CIC (H9 [2]) | IC50 [3] | CIC (H9 [4]) | other results
1 | CC(C)(C)OC(=O)N[C@@H](Cc1ccccc1)[C@@H](O)CC(Cc1ccc(OCC(=O)O)cc1)C(=O)NC1c2ccccc2C[C@H]1O (some centres undefined) | < 0.0001 | >400 nM | 0.04 nM |  | 
2 | COCCN(CCOC)CCOc1ccc(C[C@H](C[C@H](O)[C@H](Cc2ccccc2)NC(=O)OC(C)(C)C)C(=O)NC2c3ccccc3C[C@H]2O)cc1 (some centres undefined) | 0.018 |  | 0.9 nM | 50 nM | 
3 | CC(C)(C)OC(=O)N[C@@H](Cc1ccccc1)[C@@H](O)C[C@@H](Cc1ccc(OCCN2CCCCC2)cc1)C(=O)NC1c2ccccc2C[C@H]1O (some centres undefined) | 0.004 |  | 1.6 nM | 400 nM | 
4 | CC(C)(C)OC(=O)N[C@@H](Cc1ccccc1)[C@@H](O)C[C@@H](Cc1ccc(O)cc1)C(=O)N[C@H]1c2ccccc2C[C@H]1O | 0.0032 | 50 nM | 0.16 nM | 25 nM | 
5 | CC(C)(C)OC(=O)N[C@@H](Cc1ccccc1)[C@@H](O)C[C@@H](Cc1ccc(OCCO)cc1)C(=O)NC1c2ccccc2C[C@H]1O (some centres undefined) | 0.0018 | 50 nM | 0.09 nM |  | 
6 | CC(C)(C)OC(=O)N[C@@H](Cc1ccc(OCCN2CCOCC2)cc1)[C@@H](O)C[C@@H](Cc1ccc(OCCN2CCOCC2)cc1)C(=O)NC1c2ccccc2C[C@H]1O (some centres undefined) | 0.019 |  | 1.9 nM | 100 nM | 
7 | NC1N=CNc2c1ncn2[C@H]1CC[C@@H](CO)O1 (some centres undefined) |  |  |  | 25000 nM | 
8 | CC(C)(C)OC(=O)N[C@@H](Cc1ccccc1)[C@@H](O)C[C@@H](Cc1ccc(OCCN2CCOCC2)cc1)C(=O)N[C@H]1c2ccccc2C[C@H]1O | 0.038 | 50 nM |  | 12 nM | CIC (MT4 [5]): 25 nM; CIC (MT4 [6]): 25 nM; CIC (Homo sapiens [7]): 0.78 nM; CIC (H9 [8]): 25 nM; CIC (MT4 [9]): 50 nM; CIC (Homo sapiens [10]): 25 nM; CIC (H9 [11]): 12 nM; CIC (MT4 [12]): 50 nM; CIC (H9 [13]): 200 nM; CIC (Homo sapiens [14]): 50 nM; CIC (H9 [15]): 800 nM; IC50 [16]: 0.45 nM; CIC (MT4 [17]): 12 nM; CIC (MT4 [18]): 12 nM
9 | CC(C)(C)OC(=O)N[C@@H](Cc1ccccc1)[C@@H](O)C[C@@H](Cc1ccccc1)C(=O)N[C@H]1c2ccccc2C[C@H]1O | 0.0009 |  | 0.35 nM | 400 nM | 
10 | CC(C)(C)OC(=O)N[C@@H](Cc1ccccc1)[C@@H](O)C[C@@H](Cc1ccc(OCCCN2CCOCC2)cc1)C(=O)NC1c2ccccc2C[C@H]1O (some centres undefined) | 0.01 |  | 2 nM | 200 nM | 
11 | CN1CCN(CCOc2ccc(C[C@H](C[C@H](O)[C@H](Cc3ccccc3)NC(=O)OC(C)(C)C)C(=O)NC3c4ccccc4C[C@H]3O)cc2)CC1 (some centres undefined) | 0.002 | 100 nM | 0.2 nM |  | 
12 | CC(C)(C)OC(=O)N[C@@H](Cc1ccccc1)[C@@H](O)C[C@@H](Cc1ccc(OCCN2CCS(=O)(=O)CC2)cc1)C(=O)NC1c2ccccc2C[C@H]1O (some centres undefined) | 0.0008 | 100 nM | 0.08 nM |  | 
13 | CC(C)(C)OC(=O)N[C@@H](Cc1ccc(OCCN2CCOCC2)cc1)[C@@H](O)C[C@@H](Cc1ccccc1)C(=O)NC1c2ccccc2C[C@H]1O (some centres undefined) | 0.011 |  | 0.55 nM | 50 nM | 
14 | CC(C)(C)OC(=O)N[C@@H](Cc1ccc(O)cc1)[C@@H](O)C[C@@H](Cc1ccc(O)cc1)C(=O)NC1c2ccccc2C[C@H]1O (some centres undefined) | 0.0002 |  | 0.15 nM | 780 nM | 
15 | CC(C)(C)OC(=O)N[C@@H](Cc1ccccc1)[C@@H](O)C[C@@H](Cc1ccc(OCc2ccccc2)cc1)C(=O)NC1c2ccccc2C[C@H]1O (some centres undefined) | 0.0036 | 50 nM | 0.18 nM |  | 
16 | CC(C)(C)OC(=O)N[C@@H](Cc1ccccc1)[C@@H](O)C[C@@H](Cc1ccc(OCC(=O)N2CCOCC2)cc1)C(=O)NC1c2ccccc2C[C@H]1O (some centres undefined) | 0.004 | 50 nM | 0.2 nM |  | 
17 | CC(C)(C)OC(=O)N[C@@H](Cc1ccccc1)[C@@H](O)C[C@@H](Cc1ccc(OCC[N+]2([O-])CCOCC2)cc1)C(=O)NC1c2ccccc2C[C@H]1O (some centres undefined) | 0.002 | 100 nM | 0.2 nM |  | 
18 | CC(C)(C)OC(=O)N[C@@H](Cc1ccccc1)[C@@H](O)C[C@@H](Cc1ccc(OCCN2CC[S+]([O-])CC2)cc1)C(=O)NC1c2ccccc2C[C@H]1O (some centres undefined) | 0.00035 |  | 0.07 nM | 200 nM | 
19 | CC(C)(C)OC(=O)N[C@@H](Cc1ccc(O)cc1)[C@@H](O)C[C@@H](Cc1ccccc1)C(=O)NC1c2ccccc2C[C@H]1O (some centres undefined) | 0.007 | 25 nM | 0.35 nM | 50 nM | 
20 | Cc1cn([C@H]2C[C@H](N=[N+]=[N-])[C@@H](CO)O2)c(=O)[nH]c1=O [ZIDOVUDINE] |  |  |  |  | CIC (MT4 [19]): 25 nM
21 | CC(C)(C)OC(=O)N[C@@H](Cc1ccccc1)[C@@H](O)C[C@@H](Cc1ccc(OCCN2CCSCC2)cc1)C(=O)NC1c2ccccc2C[C@H]1O (some centres undefined) | 0.0094 |  | 0.47 nM | 50 nM | 
22 | CN(C)CCOc1ccc(C[C@H](C[C@H](O)[C@H](Cc2ccccc2)NC(=O)OC(C)(C)C)C(=O)NC2c3ccccc3C[C@H]2O)cc1 (some centres undefined) | 0.0025 |  | 1 nM | 400 nM | 
23 | CC(C)(C)OC(=O)N[C@@H](Cc1ccccc1)[C@@H](O)C[C@@H](Cc1ccc(OCCN2CCCC2)cc1)C(=O)NC1c2ccccc2C[C@H]1O (some centres undefined) |  |  | 1.8 nM |  | 
